Results published in ChEMBL document CHEMBL1157725 (Bioorg Med Chem, 2010).
Active and inactive are the calls of the source. No cut-off for these calls is given here.

What was measured:
[1] = Inhibition of tubulin in rat A10 cells assessed as induction of cellular microtubule disassembly after 18 hrs by indirect immunofluorescence technique; format: cell-based; conditions: A10, 18 h
How it was run: (§1)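 A-10 cells plated on glass coverslips and treated with compound at varying concentrations for 18 h. After fixation, microtubules immunostained with a β-tubulin antibody (indirect immunofluorescence) and nuclei stained with DAPI. Read by fluorescence microscopy. Percentage of cellular microtubule loss estimated visually across the concentration range.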

[2] = Displacement of [3H]colchicine from tubulin at 50 uM by turbidimetry; conditions: in the assay text read “by DEAE-cellulose filter method” for “by turbidimetry”
How it was run: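 Binding of [³H]colchicine to tubulin (1.0 µM, 0.1 mg/mL) is measured by the DEAE-cellulose filter method. The radioligand is at 5.0 µM and test agents at 5 or 50 µM. Each is run in triplicate.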

A10 = experiment: Inhibition of tubulin in rat A10 cells assessed as disappearance of microtubule network at 20 uM after 18 hrs by fluorescence microscopy; format: cell-based; how it was run: as §1
[3] = Inhibition of tubulin polymerization by turbidimetry
How it was run: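 Tubulin at 10 µM (1.0 mg/mL). Polymerization followed turbidimetrically at 350 nm in temperature-controlled spectrophotometers.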

[4] = Displacement of [3H]colchicine from tubulin at 5 uM by DEAE-cellulose filter method
MCF7 = experiment: Antiproliferative activity against human MCF7 cells after 24 hrs by SRB assay; format: functional, cell-based; conditions: MCF7, 24 h
How it was run: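 MCF-7 cells are grown for 24 h with or without drug, then for a further 48 h. Total cell protein is measured by sulforhodamine B staining, and the IC₅₀ is derived from it.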

Row | Structure (SMILES) | EC50 [1] [nM] | inhibition [2] [%] | Activity (A10) | IC50 [3] [nM] | inhibition [4] [%] | IC50 (MCF7) [nM]
1 | COc1ccc(/C=C/C(=O)c2cc(OC)c(OC)c(OC)c2)cc1O | 980 | 101 | Active | 2600 | 88 | 110
2 | COc1ccc(C(=O)/C=C/c2cc(OC)c(OC)c(OC)c2)cc1O | 18000 | – | – | > 40000 | – | > 2500
